Columns and labels:
[1] = Inhibition of Helix pomatia beta-mannosidase
Procedure, shortened: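 β-Mannosidase at 0.25–1 units per mL in 100 mM sodium citrate, pH 6.4, room temperature. p-Nitrophenyl glycopyranoside substrate at twice its Michaelis–Menten Km. Initial velocities read at 405 nm. Compounds screened first at a single concentration; those active titrated lower for IC50.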

[2] = Inhibition of yeast alpha-glucosidase; design: species or system Saccharomyces cerevisiae
Procedure, shortened: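 Yeast α-glucosidase at 0.25–1 units per mL in 100 mM sodium phosphate, pH 6.8, room temperature. p-Nitrophenyl glycopyranoside substrate at twice Km, with Km 0.19 mM from a Michaelis–Menten fit. Initial velocities monitored at 405 nm. Compounds screened first at a single concentration; actives titrated lower to get IC50.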

[3] = Inhibition of almond beta-glucosidase; design: species or system Prunus dulcis
Procedure, shortened: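 β-Glucosidase at 0.25–1 units per mL in 100 mM sodium phosphate buffer, pH 6.8, room temperature. p-Nitrophenyl glycopyranoside substrate at twice its Michaelis–Menten Km. Initial hydrolysis rates read spectrophotometrically at 405 nm. Compounds screened first at one concentration; actives retested at lower levels for IC50.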

[4] = Inhibition of Bacillus stearothermophilus alpha-glucosidase; design: species or system Geobacillus stearothermophilus
Procedure, shortened: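 Bacillus stearothermophilus α-glucosidase at 0.25–1 units per mL in 100 mM sodium phosphate, pH 6.8, room temperature. Substrate is p-nitrophenyl glycopyranoside at twice Km, with Km 1.5 mM from a Michaelis–Menten fit. Initial hydrolysis rates read at 405 nm. Compounds screened first at a single high concentration; active ones retested at lower concentrations for IC50.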

[5] = Inhibition of yeast alpha-glucosidase by Lineweaver-Burke double reciprocal plot; design: species or system Saccharomyces cerevisiae

SMILES | IC50 [1] | IC50 [2] | IC50 [3] | IC50 [4] | Ki [5]
COc1ccc([C@@H]2N[C@@H](CO)[C@H](O)[C@H]2O)cc1OC | > 200 µM | 6 µM | > 200 µM | > 200 µM | 
COc1ccc(OC)c([C@@H]2[C@@H](O)[C@H](O)[C@@H](CO)N2C)c1 | > 200 µM | > 200 µM | > 200 µM | > 200 µM | 
COc1ccc([C@H]2N[C@H](CO)[C@@H](O)[C@@H]2O)cc1OC | 52 µM | 1.1 µM | 34 µM | 1.8 µM | 0.7 µM
COc1ccc([C@@H]2[C@@H](O)[C@H](O)[C@@H](CO)N2C)cc1OC | > 200 µM | 72 µM | > 200 µM | 24 µM | 
OC[C@H]1N[C@H](c2ccc(O)cc2)[C@@H](O)[C@@H]1O [RADICAMINE B] | > 200 µM | 24 µM | > 200 µM | 10 µM | 
COc1ccc([C@@H]2N[C@@H](CO)[C@H](O)[C@H]2O)cc1 | > 200 µM | 21 µM | > 200 µM | > 200 µM | 
COc1ccc([C@H]2N[C@H](CO)[C@@H](O)[C@@H]2O)cc1O [RADICAMINE A] | 66 µM | 4.2 µM | > 200 µM | 12 µM | 
COc1ccc(OC)c([C@H]2N[C@H](CO)[C@@H](O)[C@@H]2O)c1 | > 200 µM | 2.6 µM | 169 µM | 4 µM | 
OC[C@H]1N[C@H](c2ccccc2)[C@@H](O)[C@@H]1O | 93 µM | 10 µM | 197 µM | 36 µM | 
COc1ccc([C@@H]2[C@@H](O)[C@H](O)[C@@H](CO)N2C)cc1 | 61 µM | 38 µM | > 200 µM | 9.2 µM | 
COc1ccc([C@@H]2N[C@@H](CO)[C@H](O)[C@H]2O)cc1O [L-RADICAMINE A] | 113 µM | > 200 µM | > 200 µM | > 200 µM | 
CCCCN1[C@H](CO)[C@@H](O)[C@H](O)[C@H]1c1ccc(OC)c(O)c1 | > 200 µM | > 200 µM | > 200 µM | > 200 µM | 
COc1cccc([C@H]2N[C@H](CO)[C@@H](O)[C@@H]2O)c1 |  | 2.4 µM |  | 31 µM | 
COc1ccc([C@@H]2[C@@H](O)[C@H](O)[C@@H](CO)N2C)cc1O | 184 µM | 28 µM | > 200 µM | > 200 µM | 
COc1ccc([C@H]2N[C@H](CO)[C@@H](O)[C@@H]2O)c(OC)c1 | 172 µM | 7.8 µM | 96 µM | 8.4 µM | 
COc1ccc([C@H]2N[C@H](CO)[C@@H](O)[C@@H]2O)cc1 | 21 µM | 0.5 µM | 122 µM | 8.8 µM | 
COc1ccc([C@H]2[C@H](O)[C@@H](O)[C@H](CO)N2C)cc1 | > 200 µM | > 200 µM | > 200 µM | > 200 µM | 
COc1ccc([C@@H]2[C@@H](O)[C@H](O)[C@@H](CO)N2C)c(OC)c1 | 86 µM | > 200 µM | > 200 µM | > 200 µM | 
